Data reported in ChEMBL document CHEMBL2321860, “2-Arylpyrazolo[4,3-d]pyrimidin-7-amino derivatives as new potent and selective human A3 adenosine receptor antagonists. Molecular modeling studies and pharmacological evaluation” (J Med Chem, 2013).
Active and inactive are the calls of the source. The calls are words filed in the database; no cut-off is given here.

Columns and labels:
[1] = target: T1, Adenosine receptor A2b (Homo sapiens, UniProt P29275); test: Inhibition of human A2B adenosine receptor transfected in CHO cells assessed as inhibition of NECA-induced cyclic AMP production after 10 mins by competitive protein binding assay; format: cell-based
T1 sequence (P29275 whole entry): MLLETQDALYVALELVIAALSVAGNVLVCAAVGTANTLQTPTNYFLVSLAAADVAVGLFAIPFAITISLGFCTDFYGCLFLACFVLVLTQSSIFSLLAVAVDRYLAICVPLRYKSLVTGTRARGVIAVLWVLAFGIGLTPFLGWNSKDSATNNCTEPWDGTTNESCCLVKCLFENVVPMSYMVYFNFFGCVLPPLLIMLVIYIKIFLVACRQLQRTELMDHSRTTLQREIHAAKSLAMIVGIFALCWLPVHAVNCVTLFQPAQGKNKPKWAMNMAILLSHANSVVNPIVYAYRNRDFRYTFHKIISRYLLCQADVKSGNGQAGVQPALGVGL
Procedure, shortened: (§1)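 Human A2B CHO cells (1 × 10⁶/assay) preincubated 10 min at 37 °C in buffer with adenosine deaminase (2 IU/mL) and Ro 20-1724. Antagonist inhibition of 200 nM NECA-stimulated cAMP measured; reaction stopped with TCA. cAMP quantified by [3H]cAMP competition with adrenal binding protein. IC50 by sigmoid fit, mean SEM of four experiments; % inhibition at 1 μM.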

[2] = target: T2, Adenosine receptor A3 (Homo sapiens) (UniProt P0DMS8); test: Displacement of [125I]AB-MECA from human A3 adenosine receptor expressed in CHO cells at 1 uM after 60 mins by scintillation counting analysis; format: cell-based
T2 sequence (whole entry): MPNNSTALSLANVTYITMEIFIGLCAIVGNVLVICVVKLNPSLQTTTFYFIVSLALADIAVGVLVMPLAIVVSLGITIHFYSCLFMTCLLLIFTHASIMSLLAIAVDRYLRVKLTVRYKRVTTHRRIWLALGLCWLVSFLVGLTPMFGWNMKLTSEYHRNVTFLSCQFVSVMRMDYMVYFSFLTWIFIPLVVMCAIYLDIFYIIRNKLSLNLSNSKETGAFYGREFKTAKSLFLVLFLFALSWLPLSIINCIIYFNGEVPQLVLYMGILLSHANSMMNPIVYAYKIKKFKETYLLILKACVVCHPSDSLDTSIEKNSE
Procedure, shortened: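 Human A3 CHO membranes (50 μg protein) incubated with 0.5 nM [125I]AB-MECA in 50 mM Tris-HCl, 10 mM MgCl2, 1 mM EDTA, pH 7.4, for 60 min at 37 °C. Nonspecific binding defined with 1 μM AB-MECA. Filtration then counting. Output is % inhibition at 1 μM.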

[3] = target: T3, Adenosine receptor A2a (Homo sapiens, UniProt P29274); test: Displacement of [3H]ZM241385 from human A2A adenosine receptor expressed in CHO cells after 60 mins by scintillation counting analysis; format: cell-based
T3 sequence (P29274 whole entry): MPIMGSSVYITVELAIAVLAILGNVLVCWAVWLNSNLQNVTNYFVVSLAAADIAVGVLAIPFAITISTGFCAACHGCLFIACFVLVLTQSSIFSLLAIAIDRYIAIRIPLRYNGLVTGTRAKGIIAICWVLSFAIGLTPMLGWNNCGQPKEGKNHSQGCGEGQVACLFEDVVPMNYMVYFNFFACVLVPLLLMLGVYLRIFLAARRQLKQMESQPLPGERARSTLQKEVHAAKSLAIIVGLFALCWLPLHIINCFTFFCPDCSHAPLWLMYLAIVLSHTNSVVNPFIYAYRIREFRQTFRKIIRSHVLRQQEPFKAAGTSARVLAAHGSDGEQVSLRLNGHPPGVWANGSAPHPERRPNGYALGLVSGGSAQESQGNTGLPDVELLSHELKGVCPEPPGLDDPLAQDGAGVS
Procedure, shortened: (§2)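 Human A2A CHO membranes (50 μg protein) incubated with 1 nM [3H]ZM-241385 in 50 mM Tris-HCl, 10 mM MgCl2, pH 7.4, for 60 min at 4 °C, using 6–8 concentrations or 1 μM for % inhibition. Nonspecific binding defined with 1 μM ZM-241385. Ki via Cheng–Prusoff, mean SEM of four assays in duplicate.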

[4] = target: T4, Adenosine receptor A1 (Homo sapiens, UniProt P30542); test: Displacement of [3H]DPCPX from human A1 adenosine receptor expressed in CHO cells after 120 mins by scintillation counting analysis; format: cell-based
T4 sequence (P30542 whole entry): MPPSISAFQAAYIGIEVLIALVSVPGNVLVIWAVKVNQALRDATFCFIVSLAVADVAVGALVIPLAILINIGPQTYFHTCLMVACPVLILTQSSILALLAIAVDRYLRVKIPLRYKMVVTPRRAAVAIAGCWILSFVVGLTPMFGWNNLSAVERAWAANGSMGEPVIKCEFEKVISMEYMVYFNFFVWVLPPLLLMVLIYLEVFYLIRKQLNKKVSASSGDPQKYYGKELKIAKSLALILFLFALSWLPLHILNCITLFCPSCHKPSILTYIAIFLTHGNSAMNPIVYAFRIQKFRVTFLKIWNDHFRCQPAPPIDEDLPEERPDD

[5] = test system: HT-29; test: Antiapoptotic activity against human HT-29 cells assessed as cell viability at 10 uM after 48 hrs by MTT assay in presence of 100 uM oxaliplatin (reference value: 52.2 +/- 0.5%); format: functional
Procedure, shortened: (§3)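 HT-29 cells in DMEM high glucose with 20% FBS, grown to confluence and serum-starved overnight. Cells were treated for 48 h with oxaliplatin (0.3–100 μM) with or without 10 μM test compound. Viability was read as MTT reduction (1 mg/mL, 2 h, 37 °C), formazan in DMSO, absorbance 580 nm. Output is % of control, quadruplicate on at least three cell batches.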

[6] = test system: HT-29; test: Antiapoptotic activity against human HT-29 cells assessed as cell viability at 10 uM after 48 hrs by MTT assay in presence of 30 uM oxaliplatin (reference value: 81.9 +/- 0.9%); format: functional; procedure, shortened: as §3
[7] = test system: HT-29; test: Antiapoptotic activity against human HT-29 cells assessed as cell viability at 10 uM after 48 hrs by MTT assay in presence of 10 uM oxaliplatin (reference value: 87.2 +/- 0.9%); format: functional; details: HT-29, 48 h, read-out: Activity; procedure, shortened: as §3
[8] = test system: HT-29; test: Antiapoptotic activity against human HT-29 cells assessed as cell viability at 10 uM after 48 hrs by MTT assay in presence of 3 uM oxaliplatin (reference value: 92.3 +/- 1.0%); format: functional; procedure, shortened: as §3
[9] = test system: HT-29; test: Antiapoptotic activity against human HT-29 cells assessed as cell viability at 10 uM after 48 hrs by MTT assay in presence of 1 uM oxaliplatin (reference value: 94.9 +/- 1.3%); format: functional; procedure, shortened: as §3
[10] = test system: HT-29; test: Antiapoptotic activity against human HT-29 cells assessed as cell viability at 10 uM after 48 hrs by MTT assay in presence of 0.3 uM oxaliplatin (reference value: 97.6 +/- 0.9%); format: functional; procedure, shortened: as §3
[11] = test system: Astrocyte; test: Antiapoptotic activity against Sprague-Dawley rat astrocytes assessed as reduction of oxaliplatin-induced caspase-3 activity at 1 uM after 4 hrs by fluorimetric assay; format: functional, cell-based
Procedure, shortened: (§4)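 Primary cortical astrocytes from newborn (P1–P3) rats, GFAP-positive, used 21 days after isolation and serum-starved overnight. Cells were exposed to 100 μM oxaliplatin for 4 h with test compound co-incubated. Lysates were incubated with 0.025 mM Z-DEVD-R110 at 25 °C for 30 min and read by fluorescence (ex 496/em 520 nm). Output is % of untreated control, mean SEM.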

[12] = test system: Astrocyte; test: Antiapoptotic activity against Sprague-Dawley rat astrocytes assessed as reduction of oxaliplatin-induced caspase-3 activity at 0.1 to 10 uM after 4 hrs by fluorimetric assay; format: functional, cell-based; procedure, shortened: as §4
[13] = target: T5, Adenosine receptor A2b (Homo sapiens) (UniProt P29275); test: Inhibition of human A2B adenosine receptor transfected in CHO cells assessed as inhibition of NECA-induced cyclic AMP production at 1 uM after 10 mins by competitive protein binding assay; format: cell-based; procedure, shortened: as §1
T5 sequence (whole entry): T1 sequence (P29275 whole entry)

[14] = target: T6, Adenosine receptor A3 (Homo sapiens, UniProt P0DMS8); test: Inhibition of human A3 adenosine receptor transfected in CHO cells assessed as inhibition of forskolin-induced cyclic AMP production after 10 mins by competitive protein binding assay in presence of CI-IB-MECA; format: functional, cell-based
T6 sequence (P0DMS8 whole entry): T2 sequence (whole entry)
Procedure, shortened: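 Human A3 CHO cells (1 × 10⁶/assay) preincubated 10 min at 37 °C with adenosine deaminase and Ro 20-1724. Antagonist potency measured against 100 nM Cl-IB-MECA-mediated inhibition of 1 μM forskolin-stimulated cAMP. cAMP quantified by [3H]cAMP competition binding. IC50 by sigmoid regression, mean SEM of four experiments.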

[15] = target: T3, Adenosine receptor A2a; test: Displacement of [3H]ZM241385 from human A2A adenosine receptor expressed in CHO cells at 1 uM after 60 mins by scintillation counting analysis; format: cell-based; procedure, shortened: as §2
[16] = target: T7, Adenosine receptor A1 (Homo sapiens) (UniProt P30542); test: Displacement of [3H]DPCPX from human A1 adenosine receptor expressed in CHO cells at 1 uM after 120 mins by scintillation counting analysis; format: cell-based
T7 sequence (whole entry): T4 sequence (P30542 whole entry)

[17] = target: T8, Adenosine receptor A3 (Rattus norvegicus) (UniProt P28647); test: Displacement of [125I]AB-MECA from rat A3 adenosine receptor expressed in HEK293 cells at 1 uM after 60 mins by scintillation counting analysis; format: cell-based
T8 sequence (whole entry): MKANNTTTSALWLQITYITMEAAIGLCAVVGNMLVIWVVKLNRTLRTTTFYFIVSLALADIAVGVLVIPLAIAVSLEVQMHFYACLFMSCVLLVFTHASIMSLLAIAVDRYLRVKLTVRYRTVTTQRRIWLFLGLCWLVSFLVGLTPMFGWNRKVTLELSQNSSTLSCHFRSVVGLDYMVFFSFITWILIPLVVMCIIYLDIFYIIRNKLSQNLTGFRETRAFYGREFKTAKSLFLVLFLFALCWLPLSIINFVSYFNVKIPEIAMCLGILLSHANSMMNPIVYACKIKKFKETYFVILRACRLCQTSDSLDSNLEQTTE
Procedure, shortened: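 Rat A3 receptor in HEK293 membranes (10 μg protein) incubated with 0.5 nM [125I]AB-MECA in 50 mM Tris-HCl, 10 mM MgCl2, 1 mM EDTA, pH 7.4, for 60 min at 37 °C. Nonspecific binding defined with 1 μM AB-MECA. Filtration then scintillation counting. Output is % inhibition at 1 μM.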

[18] = target: T6, Adenosine receptor A3; test: Displacement of [125I]AB-MECA from human A3 adenosine receptor expressed in CHO cells after 60 mins by scintillation counting analysis; format: cell-based

Row | IC50 [1] | inhibition [2] | Ki [3] | Ki [4] | Activity [11] | Activity [12] | inhibition [13] | IC50 [14] | inhibition [15] | inhibition [16] | inhibition [17] | Ki [18] | Compound | Activity [5] | Activity [6] | viability at 10 µM [7] | Activity [8] | Activity [9] | Activity [10]
1 | 320 nM | 40% | 246 nM | 70 nM | – | – | – | – | – | – | – | – | Cc1nc(N)c2nn(-c3ccccc3)cc2n1 | – | – | – | – | – | –
2 | 440 nM | 48% | 325 nM | 75 nM | – | – | – | – | – | – | – | – | Nc1nc(-c2ccccc2)nc2cn(-c3ccccc3)nc12 | – | – | – | – | – | –
3 | 420 nM | 39% | 110 nM | 150 nM | – | – | – | – | – | – | – | – | Nc1nc(Cc2ccccc2)nc2cn(-c3ccccc3)nc12 | – | – | – | – | – | –
4 | – | – | – | – | Active | Active | 2% | 80 nM | 18% | 29% | 3% | 24 nM | COc1ccc(-n2cc3nc(-c4ccccc4)nc(NC(=O)Cc4ccccc4)c3n2)cc1 | 54.8% | 78.8% | 82.2% | 86.6% | 90.2% | 95.1%
